Bioassay records (PubChem)
CAL PDZ FP-1 = blocks peptide binding to human CAL PDZ domain; 330,000 tested, 0.02% active; purified CAL PDZ, TMR-peptide fluorescence polarization, 1 h; AID 504414; inhibition, % at 20 µM;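 active = highest replicate inhibition of at least 40%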;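 note: plate controls were DMSO neutral control wells for no effect and unlabeled competitor peptide control wells for full effect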
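Test system: purified CerCALP PDZ construct; Compound dosing: one concentration, 20 µM compound; Also added: TMR-labelled reporter peptide T*-PRC34 bound in PDZ groove; Read-out: inhibition from polarization loss; Controls: unlabelled peptide and DMSO controls; Signal: FP readout, S and P plane fluorescence; Incubation: 1 h at RT.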
ERAP1 inh = inhibitors of human ERAP1 aminopeptidase | inhibition, % at 10.7 µM | 340,000 tested, 0.15% active | Q9NZ08 | recombinant ERAP1, Leu-AMC fluorescence, 60 min;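 active = mean replicate inhibition of at least 30%, or all replicates individually reaching that 30% level; inactive = mean below 30% and not every replicate reaching it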;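 note: 0% = neutral control wells and 100% = L-leucinethiol positive control wells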
DENV2 CPE rescue = DENV2-induced cell death inhibition; DENV2-infected cells, cytopathic effect rescue, plate reader; CPE inhibition, % at 9.99 µM; 350,000 tested, 1.7% active; AID 651640; in the data active = CPE inhibition above about 20%, passing the limit was not always enough; tested in BHK-21 cells;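 note: 0% = median of neutral control wells and 100% = median of positive control wells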
CAL PDZ FP-2 = inhibitors of human CAL PDZ peptide binding; Q9HD26; purified CAL PDZ, TMR-peptide fluorescence polarization, 1 h; inhibition, % at 24.9 µM; 300,000 tested, 0.92% active; AID 602252;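 active = mean inhibition of at least 30% with at least half of replicates also reaching 30%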;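 note: 0% = DMSO neutral control and 100% = excess unlabeled competitor peptide PRC23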
S100A4 MyoIIA = S100A4-myosin IIA interaction inhibition | P26447 | S100A4/TAMRA-MyoIIA peptide fluorescence polarization | inhibition, % at 10.7 µM | 360,000 tested, 0.14% active;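 active = mean inhibition of at least 70% across replicates, with every replicate also reaching that level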
Target sequence (P26447 whole entry, looked up): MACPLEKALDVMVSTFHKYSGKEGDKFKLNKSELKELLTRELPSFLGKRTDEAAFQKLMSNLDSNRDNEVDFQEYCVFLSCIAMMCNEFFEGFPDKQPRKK
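System – human S100A4 monomer protein, biochemical binding assay · Buffer or medium – Calcium-containing HEPES buffer, pH 7.2 · Timing – 5 min between mix addition and reading · Also added – TAMRA-labelled myosin IIA heavy-chain peptide probe, 5 nM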
SIRT5 inh = blocks human SIRT5 desuccinylation of peptide | inhibition, % at 15 µM | 330,000 tested, 1.1% active | Purified SirT5, succinyl-peptide AMC, trypsin-coupled fluorescence; in the data active = inhibition above about 15%
Target sequence (Q9NXA8 whole entry, looked up): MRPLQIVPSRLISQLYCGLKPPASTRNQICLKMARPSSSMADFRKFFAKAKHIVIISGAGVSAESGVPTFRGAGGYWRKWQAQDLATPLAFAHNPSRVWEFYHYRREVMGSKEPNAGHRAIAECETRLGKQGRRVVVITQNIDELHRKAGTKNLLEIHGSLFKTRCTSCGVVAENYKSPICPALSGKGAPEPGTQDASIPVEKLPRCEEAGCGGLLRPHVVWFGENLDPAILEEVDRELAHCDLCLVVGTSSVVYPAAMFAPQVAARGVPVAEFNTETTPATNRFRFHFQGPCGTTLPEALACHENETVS
Numbers without * were called inactive; ? = inconclusive; / = not tested or not shown. In the library only some 2.9% were active in any assay of this set; here they are far more common.

SMILES	CAL PDZ FP-1	ERAP1 inh	DENV2 CPE rescue	CAL PDZ FP-2	S100A4 MyoIIA	SIRT5 inh
CCC(=O)N1C[C@@H](C)[C@@H](OC)CN(C)C(=O)c2cc(NC(=O)C3CC3)ccc2OC[C@@H]1C	/	-1	11	/	-10	-1
COc1ccc2oc(=N)c(C(=O)NCc3ccccc3)cc2c1	/	-2	4	-3	1	20*
CC(=O)Nc1ccc(Nc2nnc(-c3ccc(C)c(S(N)(=O)=O)c3)c3ccccc23)cc1	1	3	-6	1	-8	-1
Cc1ccsc1CN(C)C(=O)CN1C(=O)NC2(CCCc3ccccc32)C1=O (centres undefined)	1	2	-2	/	0	3
Cc1ccc(-n2c(SCC(=O)N3CCOCC3)nc(O)cc2=O)cc1	-2	4	69*	1	-1	2
O=C(NCC[C@H]1CC[C@H](NC(=O)C2CCCC2)[C@@H](CO)O1)c1ccc(F)cc1	/	-2	29*	/	-16	-4
O=c1[nH]c(=S)[nH]c2c1C(c1ccc(Cl)c(Cl)c1)OC(CCc1ccccc1)C2 (centres undefined)	/	/	19	/	-1	-1
CCNC(=O)[C@@H]1[C@@H](CO)[C@@H]2Cn3c(ccc(C4=CCCCC4)c3=O)[C@H]1N2CCC(F)(F)F	/	1	11	/	18	-24
Fc1cccc(C2NC(=S)NC3=C2N2CCC3CC2)c1 (centres undefined)	-1	-2	/	-4	-8	21*
CC(C)NC(=O)N(C)C[C@@H]1Oc2ccc(NS(=O)(=O)c3ccccc3)cc2C(=O)N([C@H](C)CO)C[C@@H]1C	/	1	-6	/	112*	1
Cc1noc(C)c1COc1ccc(C(=O)N2CCN(S(=O)(=O)c3ccccc3)CC2)cc1	0	2	-5	-7	0	1
CN(C(=O)c1ccc(NC(=O)Cc2ccc(NC(=O)C3CCN(C(=O)C4CCC4)CC3)cc2)cc1)C1CC1	-1	-2	-7	1	44	/
N#C[C@H]1[C@H](c2ccccc2C2=CCCCC2)[C@H](CO)N1C(=O)NC1CCCC1	/	1	5	/	-15	1
Cc1nnc(SCC(=O)NC2CCCc3ccccc32)n1-c1ccccc1 (centres undefined)	0	-1	83*	/	0	-3
CC1CCCN(CCOCCSc2ccccc2)C1 (centres undefined)	-1	0	2	-2	-6	21*
COc1cccc(NC(=O)N2CCc3nc(Nc4ccc(C(C)C)cc4)ncc3C2)c1	/	3	-10	/	-1	/
O=C(Cc1ccccn1)N[C@@H]1CC[C@H](CCn2cc(-c3ccc(F)cc3)nn2)O[C@H]1CO	/	2	-2	/	-25	-4
O=C(NCc1ccncc1)c1ccc(Cl)c(S(=O)(=O)N2CCCCC2)c1	/	12	-2	1	1	18*
CN1OC[C@@H]2CN(C(=O)NC3CCCCC3)[C@H](c3ccc(N4CCCCC4)cc3)C[C@@H]21	/	-5	22*	/	-7	-3
Cc1cc(NC(=O)CSc2ccc(-c3ccccc3)nn2)no1	-3	/	/	1	/	/
Cc1cccc(S(=O)(=O)N2CCCCN3[C@H](C2)[C@H](c2ccc(C#CC4CC4)cc2)[C@@H]3CO)c1	/	-2	-3	/	-6	6
C[C@@H]1CN([C@H](C)CO)C(=O)c2cc(C#CC3CCCC3)cnc2O[C@H]1CN(C)C(=O)c1ccncc1	/	0	7	/	23	-1
COCC(=O)Nc1ccc2c(c1)C(=O)N(C)[C@H]1CC[C@H](CC(=O)Nc3ccccc3F)O[C@@H]1CO2	/	-3	?	/	-6	1
C[C@@H]1CCCCO[C@@H](CN(C)Cc2ccc(C(=O)O)cc2)[C@@H](C)CN([C@@H](C)CO)C(=O)c2cc(NC(=O)C3CCCCC3)ccc2O1	/	-6	38*	/	-32	0
O=C(Nc1ccccc1)[C@H]1[C@H](CO)[C@H]2Cn3c(cccc3=O)[C@H]2N1CC1CC1	/	2	-4	/	5	0
SMILES	CAL PDZ FP-1	ERAP1 inh	DENV2 CPE rescue	CAL PDZ FP-2	S100A4 MyoIIA	SIRT5 inh
CCCC(=O)N1CCN(c2ccc(NC(=S)NC(=O)c3cccc(C)c3)cc2)CC1	-1	-4	-3	75*	4	-5
C[C@@H]1CN([C@H](C)CO)C(=O)c2cc(NS(=O)(=O)c3ccc(F)cc3)ccc2O[C@@H](C)CCCCO[C@@H]1CN(C)S(=O)(=O)c1cccs1	/	0	-7	/	-13	9
Cc1cccc(NC(=O)CNC(=O)c2ccccc2Cl)n1	-2	2	3	-1	99*	0
CCOc1ccccc1-c1nnc(CS(=O)(=O)c2ccccc2)o1	-2	0	53*	-5	-2	-3
CNCCC=C1c2ccccc2C=Cc2ccccc21	-1	0	2	-3	7	-1
CCCN(CC(=O)Nc1ccccc1C)C(=O)CCCc1c[nH]c2ccccc12	0	1	0	132*	-28	-4
C[C@@H]1CN([C@@H](C)CO)C(=O)c2cc(NS(=O)(=O)c3ccccc3)ccc2O[C@@H](C)CCCCO[C@@H]1CN(C)Cc1ccncc1	/	-5	49*	/	7	5
C[C@H]1CN([C@@H](C)CO)C(=O)CCCn2nncc2CO[C@H]1CN(C)C(=O)Nc1ccc(F)cc1	/	15	13	/	-44	5
Cc1cc(F)ccc1NC(=O)c1cc(S(=O)(=O)N2CCCC2)cn1C	0	-2	-1	69*	-1	-4
COCC(=O)N(C)C[C@@H]1Oc2cc(C#C[C@@H](C)O)ccc2S(=O)(=O)N([C@@H](C)CO)C[C@@H]1C	/	-2	?	/	9	-3
NC(Cc1ccc(O)c([N+](=O)[O-])c1)C(=O)O (centres undefined)	-2	/	/	0	/	/
CNC[C@@H]1Oc2ccc(NS(=O)(=O)c3ccc(F)cc3)cc2C(=O)N([C@H](C)CO)C[C@@H]1C	/	1	53*	/	4	-6
COCC(=O)N(C)C[C@@H]1Oc2ncc(C#C[C@@H](C)O)cc2C(=O)N([C@H](C)CO)C[C@H]1C	/	-2	6	/	7	8
COc1ccc(NC(=O)N(C)C[C@H]2Oc3ccc(NC(=O)C4CC4)cc3CC(=O)N([C@H](C)CO)C[C@@H]2C)cc1	/	0	24*	/	4	3
CCC(=O)Nc1cccc(-c2cc3ccccc3oc2=O)c1	-2	2	30*	-3	-2	28*
CN1CCN(C2CCN(c3ccc(Nc4nnc(Cl)c(Nc5ccccc5S(C)(=O)=O)n4)c(OC(CF)CF)c3)CC2)CC1	0	10	37*	-1	0	/
Cc1ccc(S(=O)(=O)N2CCC(=O)N([C@H](COCc3cccc(Cl)c3)Cc3ccccc3)CC2)cc1	/	/	19	/	-2	40*
